≈ marks a conversion by molar mass, not a printed value.
What was measured:
HCT cell line [1] = assay: The inhibition concentration against etoposide resistant HCT/VP35 cell growth after 72 hours; type: functional, cell-based; details: Homo sapiens
In short: (§1)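 Panel of human colon lines (HCT-116, etoposide sensitive; HCT/VP35, acquired-resistant; MOSER, inherently resistant) and mouse melanoma B16-F10. Viability is read by crystal violet protein stain, or by XTT vital stain for some HCT/VP35 and HCT-116 runs. IC50 is the dose reducing cell growth by 50% after 72 h versus controls. Values are averages of at least two runs.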

Mus musculus [2] = assay: Anti-P388 Leukemia activity administered 150 mg/kg intraperitoneally, expressed as percent of the median survival time; type: functional; details: route intraperitoneal
In short: (§2)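 P388 leukemia-bearing mice given drug ip on days 1 and 5, with dose expressed per injection. T/C is the median survival time of treated mice as a percent of saline-treated controls. Long-term survivors are mice alive out of total on day 30, when the experiment ended.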

Mus musculus [3] = assay: Anti-P388 Leukemia activity administered 30 mg/kg intraperitoneally, expressed as percent of the median survival time; type: functional; details: route intraperitoneal; in short: as §2
[4] = Inhibitory selectivity against HCT/VP35 and HCT116 cell growth after 72 hours; type: functional, HCT-116
In short: (§3)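 Ratio of the HCT/VP35 IC50 to the HCT-116 IC50, as a measure of overcoming acquired etoposide resistance. The IC50 is the dose giving 50% growth reduction after 72 h versus controls, read by crystal violet or XTT stain. Values are averages of at least two runs.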

B16-F10 [5] = assay: The inhibition concentration of B16-F10 cell growth after 72 hours; type: functional, cell-based; details: Mus musculus, B16-F10, 72 h; in short: as §1
Homo sapiens [6] = species: Homo sapiens; assay: The inhibition concentration of MOSER cell growth after 72 hours; type: functional; in short: as §1
Homo sapiens [7] = species: Homo sapiens; assay: In vitro inhibitory concentration against MOSER cell growth after 72 hours; type: functional; in short: as §1
HCT-116 [8] = assay: In vitro inhibitory concentration against etoposide sensitive HCT116 cell growth after 72 hours; type: functional, cell-based; details: Homo sapiens, HCT-116, 72 h; in short: as §1
Mus musculus [9] = assay: Percent median survival time (T/C) of mice when administered intraperitoneally at dose 20 mg/kg; type: functional; details: route intraperitoneal; in short: as §2
Mus musculus [10] = assay: Percent median survival time (T/C) of mice when administered intraperitoneally at dose 40 mg/kg; type: functional; details: route intraperitoneal; in short: as §2
B16-F10 [11] = assay: In vitro inhibitory concentration against B16-F10 cell growth after 72 hours; type: functional, cell-based; details: Mus musculus, B16-F10, 72 h; in short: as §1
HCT cell line [12] = assay: In vitro inhibitory concentration against etoposide resistant HCT/VP35 cell growth after 72 hours; type: functional, cell-based; details: Homo sapiens; in short: as §1
Mus musculus [13] = assay: Maximum percent median survival time of mice when administered intraperitoneally at dose 60 mg/kg; type: functional; details: route intraperitoneal
Mus musculus [14] = assay: Number of long time survivors (mice alive/total) when administered intraperitoneally at dose 60 mg/kg when tested in 4 mice; type: functional; details: route intraperitoneal; in short: as §2
Mus musculus [15] = assay: Percent median survival time (T/C) of mice when administered intraperitoneally at dose 80 mg/kg; type: functional; details: route intraperitoneal; in short: as §2
Mus musculus [16] = assay: Number of long time survivors (mice alive/total) when administered intraperitoneally at dose 80 mg/kg when tested in 4 mice; type: functional; details: route intraperitoneal; in short: as §2
HCT-116 [17] = assay: The inhibition concentration against etoposide sensitive HCT116 cell growth after 72 hours; type: functional, cell-based; details: Homo sapiens, HCT-116, 72 h; in short: as §1
Mus musculus [18] = assay: Anti-P388 Leukemia activity administered 50 mg/kg intraperitoneally, expressed as percent of the median survival time; type: functional; details: route intraperitoneal; in short: as §2
[19] = Inhibitory selectivity against HCT/VP35 and HCT116 cell growth after 72 hr IC50 value for etoposide in the parenthesis; type: functional, HCT-116; in short: as §3
Mus musculus [20] = assay: Anti-P388 Leukemia activity administered 200 mg/kg intraperitoneally, expressed as percent of the median survival time; type: functional; details: route intraperitoneal; in short: as §2
Mus musculus [21] = assay: Percent median survival time (T/C) of mice when administered intraperitoneally at dose 120 mg/kg; type: functional; details: route intraperitoneal; in short: as §2

SMILES: COc1cc(OC)cc([C@@H]2c3cc4c(cc3[C@@H](O[C@@H]3O[C@@H]5CO[C@@H](C)O[C@H]5[C@H](O)[C@H]3O)[C@H]3COC(=O)[C@H]23)OCO4)c1
- IC50 (HCT cell line [1]): 3.4 µg/mL (≈ 5.94 µM)
- T/C (Mus musculus [2]): 175
- T/C (Mus musculus [3]): 125
- Selectivity [4]: 0.47
- IC50 (B16-F10 [5]): 25 µg/mL (≈ 43.7 µM)
- IC50 (Homo sapiens [6]): 45.5 µg/mL (≈ 79.5 µM)

SMILES: COc1cc([C@@H]2c3cc4c(cc3[C@@H](O[C@@H]3O[C@@H]5CO[C@@H](C)O[C@H]5[C@H](O)[C@H]3O)[C@H]3COC(=O)[C@H]23)OCO4)ccc1O
- IC50 (Homo sapiens [7]): 46.5 µg/mL (≈ 83.3 µM)
- IC50 (HCT-116 [8]): 15.4 µg/mL (≈ 27.6 µM)
- T/C (Mus musculus [9]): 190
- T/C (Mus musculus [10]): 245
- IC50 (B16-F10 [11]): 20.1 µg/mL (≈ 36 µM)
- Selectivity [4]: 12.3
- IC50 (HCT cell line [12]): 5.4 µg/mL (≈ 9.67 µM)

SMILES: COC1=CC([C@@H]2c3cc4c(cc3[C@@H](O[C@@H]3O[C@@H]5CO[C@@H](C)O[C@H]5[C@H](O)[C@H]3O)[C@H]3COC(=O)[C@@H]32)OCO4)=CC(=O)C1=O
- Max T/C (Mus musculus [13]): >595
- T/C (Mus musculus [10]): 274
- LTS (Mus musculus [14]): 2
- T/C (Mus musculus [15]): >621
- LTS (Mus musculus [16]): 3

SMILES: C[C@@H]1OC[C@H]2O[C@@H](O[C@@H]3c4cc5c(cc4[C@@H](c4ccc(O)cc4)[C@H]4C(=O)OC[C@@H]43)OCO5)[C@H](O)[C@@H](O)[C@@H]2O1
- IC50 (HCT-116 [17]): 62.7 µg/mL (≈ 119 µM)
- T/C (Mus musculus [18]): 145
- Selectivity [19]: 1.4
- IC50 (HCT cell line [1]): 85.1 µg/mL (≈ 161 µM)
- T/C (Mus musculus [20]): 175
- IC50 (B16-F10 [5]): 43.4 µg/mL (≈ 82.1 µM)
- IC50 (Homo sapiens [6]): 42.9 µg/mL (≈ 81.2 µM)

SMILES: COc1cc([C@@H]2c3cc4c(cc3[C@@H](O[C@@H]3O[C@@H]5CO[C@@H](C)O[C@H]5[C@H](O)[C@H]3O)[C@H]3COC(=O)[C@H]23)OCO4)cc(OC)c1O [ETOPOSIDE]
- T/C (Mus musculus [21]): 447

Source: ChEMBL document CHEMBL1124508, “E-ring desoxy analogues of etoposide” (J Med Chem, 1989)
